High-throughput results (PubChem BioAssay)
Compounds with a hit are over-represented: about 2.3% of the library has one in this group of screens.
V1aR counter: V1a receptor agonism, counter-screen for OXTR agonists; AID 2797; activation, % at 3 µM; P37288; actives 0.25% (n = 320,000); CHO-V1R cells, Fluo-8 calcium fluorescence, agonist mode; 0% DMSO, 100% 3 nM vasopressin;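 active means activation above the mean activation of all tested compounds plus 3 SD, per screening run, cut at about 20% in these data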;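 further: signal is peak over basal fluorescence ratio across a 100 second FLIPR read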
OXTR ag: agonists of human oxytocin receptor; P30559; CHO-OTR cells, Fluo-8 calcium fluorescence; normalized: DMSO 0%, oxytocin 100%; activation, % at 3 µM; actives 0.32% (n = 320,000);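 active means activation above the mean of all tested compounds plus 3 SD, cutoff set per screening run, cut at about 20% in these data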;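 further: peak over basal fluorescence ratio from a 100 s FLIPR kinetic read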
Target sequence (P30559 whole entry, looked up): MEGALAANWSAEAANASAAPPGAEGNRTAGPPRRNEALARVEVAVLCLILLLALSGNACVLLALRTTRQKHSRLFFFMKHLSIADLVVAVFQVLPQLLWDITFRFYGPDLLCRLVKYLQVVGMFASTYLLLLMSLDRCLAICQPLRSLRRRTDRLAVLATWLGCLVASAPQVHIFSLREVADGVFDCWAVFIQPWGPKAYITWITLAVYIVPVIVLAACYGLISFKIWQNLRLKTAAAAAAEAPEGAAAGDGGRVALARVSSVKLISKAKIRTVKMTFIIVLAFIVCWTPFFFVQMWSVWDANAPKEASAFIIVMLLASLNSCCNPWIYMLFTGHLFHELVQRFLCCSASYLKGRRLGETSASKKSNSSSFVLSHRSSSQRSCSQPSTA
TAAR1 antagonist: antagonists of human TAAR1; Q96RJ0; CHO RD-HGA16 TAAR1, Fluo-8 calcium fluorescence, antagonist; inhibition, % at 3 µM; actives 1.5% (n = 360,000); AID 624466;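 active means inhibition above a per-plate cutoff, the mean inhibition of test compounds on that plate plus 3 SD, cut at about 49% in these data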;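 further: 0% = DMSO plus EC80 beta-PEA response and 100% = DMSO alone without agonist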
Target sequence (Q96RJ0 whole entry, looked up): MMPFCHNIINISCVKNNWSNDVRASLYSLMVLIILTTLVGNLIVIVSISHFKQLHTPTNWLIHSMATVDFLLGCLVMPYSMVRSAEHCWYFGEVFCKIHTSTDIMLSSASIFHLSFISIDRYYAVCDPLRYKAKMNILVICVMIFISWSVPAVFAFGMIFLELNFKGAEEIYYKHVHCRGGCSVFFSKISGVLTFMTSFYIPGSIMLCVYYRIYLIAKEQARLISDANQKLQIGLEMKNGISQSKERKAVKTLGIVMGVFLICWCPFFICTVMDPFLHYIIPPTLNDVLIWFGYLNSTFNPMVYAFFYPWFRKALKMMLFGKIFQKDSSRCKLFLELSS
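Material: CHO RD-HGA16 cells bearing hTAAR1; compound dosing: one-point dosing, 3 µM nominal final; schedule: dye loading 75 min at 37 °C, then 30 min room temperature; measured by: calcium fluorescence with Fluo-8; control set: vehicle and agonist controls; replication: n of 1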
OXTR potentiate: potentiators of human oxytocin receptor | CHO-OTR cells, Fluo-8 calcium fluorescence, potentiator mode; 0% = oxytocin EC15, 100% = EC100 | P30559 | actives 0.061% (n = 320,000) | activation, % at 3 µM | AID 2445;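 active means activation above that plate's cutoff, the mean activation of tested compounds plus 3 SD, cut at about 6.6% in these data, passing the limit was not always enough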;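 further: 100% uses oxytocin at 75 nM as the full agonist control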
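Assay system: CHO cell line stably expressing human OTR | Also added: Oxytocin at about EC15, sub-maximal agonist stimulus | Times: Compound 6 min at room temperature before oxytocin, 100 s read | Measured by: Fluo-8 intracellular calcium fluorescence, ex 470-495, em 515-575 nm | Controls: EC15 oxytocin alone as 0%, 75 nM oxytocin as 100%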
TAAR1 agonist: human TAAR1 agonism. actives 0.99% (n = 360,000). CHO RD-HGA16 TAAR1, Fluo-8 calcium fluorescence; vehicle wells 0%, saturating PEA agonist 100%. activation, % at 3 µM;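 active means activation above the mean activation of all test compounds in the run plus 3 SD, cut at about 38% in these data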
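Repeats: no replicates (n 1) | Material: CHO-derived RD-HGA16 cells with stable Gα16 and human TAAR1 | Technique: Kinetic Fluo-8 calcium fluorescence | Schedule: 17-24 h seeding, 75 min 37 °C dye, 30 min RT | Evaluation: % activation from peak over basal fluorescence ratio, DMSO-to-PEA scaled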
nonsel antag count: counter-screen for TAAR1 antagonists: nonselective antagonists. shares compounds with TAAR1 antagonist. counterscreen cell line, calcium fluorescence, antagonist mode. inhibition, % at 3 µM. actives 77% (n = 2,400). AID 651780; in the data active means inhibition above about 22%;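 further: CHO-Ga16 host cells stimulated with ATP at an EC80 level; 0% = agonist EC80 plus vehicle and 100% = vehicle without agonist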
TAAR1 ant conf: confirmation of human TAAR1 antagonists. actives 40% (n = 2,400). inhibition, % at 3 µM. AID 651785. shares compounds with TAAR1 antagonist. TAAR1-expressing cells, fluorescence antagonist read-out; in the data active means inhibition above about 49%;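 further: CHO-Ga16 host cells challenged with agonist PEA near its EC80; 0% = agonist at EC80 plus vehicle and 100% = vehicle with no agonist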
Ga16 ag counter: nonselective Ga16 agonism, counter-screen; Ga16-expressing cells, calcium fluorescence, agonist counterscreen; shares compounds with TAAR1 antagonist; activation, % at 3 µM; actives 18% (n = 2,400); in the data active means activation above about 12%;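 further: 0% = vehicle wells and 100% = saturating stimulus response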
TAAR1 ag count: counter-screen for human TAAR1 antagonists: TAAR1 agonists | shares compounds with TAAR1 antagonist | hTAAR1 cell line, fluorescence activation, agonist mode | activation, % at 3 µM | actives 2% (n = 2,400) | AID 651955; in the data active means activation above about 37%;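 further: CHO cells stably expressing TAAR1 with calcium dye readout; 0% = DMSO vehicle and 100% = full agonist response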
The depositor's hits bear a star; . = no result given.

SMILES | V1aR counter | OXTR ag | TAAR1 antagonist | OXTR potentiate | TAAR1 agonist | nonsel antag count | TAAR1 ant conf | Ga16 ag counter | TAAR1 ag count
O=C(CC1SC(=Nc2cccc3ccccc23)N(Cc2ccccn2)C1=O)Nc1ccccc1Br (centres undefined) | 2 | 2 | -34 | -6 | 2 | . | . | . | .
C=CC[C@H](CC(=O)NCCO)C(=O)NC[C@H](OC(=O)[C@@H](CC=C)Cc1ccc(F)cc1)c1ccccc1 | 0 | -1 | 29 | -4 | 9 | . | . | . | .
O=C(/C=C/c1cn(-c2ccccc2)nc1-c1cccc(Cl)c1)N1CCN(c2ccccn2)CC1 | 0 | 0 | 53* | -9 | 0 | 18 | 31 | 3 | 4
O=C(N[C@@H](CCC/[N+]([O-])=C/c1ccccc1)C(=O)O)OCc1ccccc1 | . | . | -18 | . | 8 | . | . | . | .
COc1ccc(S(=O)(=O)N2CCOCC2)cc1NC(=O)C1COc2ccccc2O1 (centres undefined) | 1 | 0 | 59* | -2 | 11 | 26* | 38 | 6 | 4
CC(C)CCNC(=O)c1cc(-c2cccs2)nc2ccccc12 | 1 | 0 | 66* | -12 | 8 | 29* | 46 | 6 | 3
COc1cc(/C=N/NC(=O)c2cccnc2)ccc1OC(=O)c1ccc2c(c1)OCO2 | 11 | 7 | 54* | -23 | 20 | 26* | 29 | 9 | 17
Cc1cccc(C)c1NC(=O)CN(Cc1ccccc1)Cc1ccccc1 | . | . | 62* | . | 16 | 23* | 26 | 4 | 9
Cc1cccc(C(=O)Oc2ccc(/C=N/NC(=O)c3ccc(O)cc3)cc2)c1 | . | . | 73* | . | 13 | 37* | 54* | 10 | 17
COc1cccc(NC(=O)c2cc(-c3ccccn3)nc3ccccc23)c1 | 0 | -1 | 56* | 2 | 18 | 28* | 42 | 7 | 4
O=C(NCc1ccc(Cl)cc1)C1CCN(S(=O)(=O)N2CCOCC2)CC1 | -1 | 0 | 11 | -7 | 7 | . | . | . | .
O=C(Nc1ccc2cn[nH]c2c1)c1c(Cl)cccc1Cl | 1 | 1 | 1 | -6 | 1 | . | . | . | .
O=C(CC1CC1)Nc1ccc2c(c1)[C@@H]1C[C@H](CC(=O)NC3CCCC3)O[C@@H](CO)[C@@H]1O2 | . | . | 86* | . | -1 | -6 | 5 | 1 | 5
Fc1ccccc1CSc1ncnc2c1ncn2C1CCCCO1 (centres undefined) | . | . | -20 | . | 4 | . | . | . | .
C=CCC[C@@H](Cc1ccc(F)cc1)C(=O)OC[C@H](Cc1c[nH]c2ccccc12)NC(=O)[C@H](CC=C)CC(=O)NCCO | 1 | 0 | 75* | -4 | 22 | 30* | 42 | 7 | 7
C=CCn1c(CCCOc2ccc(Cl)cc2Cl)nnc1SCC(=O)Nc1nccs1 | 10 | 10 | 49* | -21 | 26 | 32* | 41 | 7 | 12
CCCCCCn1c(=O)n2n(c1=O)[C@@H]1CN(S(=O)(=O)c3ccc(C)cc3)C[C@]1(O)[C@@H](OC(=O)NCc1ccco1)C2 | . | . | -3 | . | 0 | . | . | . | .
C/C=C/c1ccc(OCC(O)CNCC(c2ccc(OC)cc2)N(C)C)c(OC)c1 (centres undefined) | 2 | -1 | 1 | 2 | -2 | . | . | . | .
COC(=O)c1cc(OC)c(OC)cc1NC(=S)NC(=O)c1ccco1 | 0 | -1 | -1 | -4 | -1 | . | . | . | .
CCC(=O)Nc1cccc(-c2nnc(-c3cccc(NC(=O)CC)c3)o2)c1 | 2 | 1 | 56* | -10 | 21 | 22* | 43 | 7 | 9
COc1ccc(-n2c(Cc3ccccc3)nnc2SCC(=O)N2CCCc3ccccc32)cc1 | -1 | -1 | 12 | -19 | 27 | . | . | . | .
COc1ccc(C2=CC(=O)C[C@H](c3ccc(F)cc3)C2)cc1OC | -1 | -1 | 92* | -6 | 4 | 16 | 51* | 0 | -3
COc1ccc([C@H]2CC(=O)C=C(c3ccc(F)cc3OCc3ccccc3)C2)cc1OC | 2 | 1 | 83* | -5 | 21 | 42* | 67* | 8 | 11
CC1(C)CC(=O)C=C(c2ccccc2-c2cccc(C(N)=O)c2)C1=O | . | . | -4 | . | 1 | . | . | . | .
O=C(Cc1ccc(Cl)cc1)Nc1cccc(-c2nnc(-c3ccco3)o2)c1 | 4 | 0 | 62* | -5 | 18 | 27* | 40 | 11 | 11
SMILES | V1aR counter | OXTR ag | TAAR1 antagonist | OXTR potentiate | TAAR1 agonist | nonsel antag count | TAAR1 ant conf | Ga16 ag counter | TAAR1 ag count
COCCN1Cc2cc(C(=O)OC)c3c(c2C1=O)c1cc(OC)ccc1n3S(=O)(=O)c1ccc(F)cc1 | . | . | -5 | . | 0 | . | . | . | .
CCOc1ccc(OCCOCCN2CCc3ccccc3C2)cc1 | 0 | 0 | -13 | 1 | 33 | . | . | . | .
COC(=O)c1cnn(-c2ccccc2)c1-n1cccc1C=O | -1 | 1 | -15 | -6 | 7 | . | . | . | .
COC(=O)[C@]12C[C@H](CC(=O)NCc3cccc4ccccc34)C(=O)N(CCC3=CCCCC3)C1=C[C@H](COCc1ccccc1)O[C@@H]2C | . | . | -5 | . | 0 | . | . | . | .
COc1ccc(OC)c(/C=C2\NC(=O)NC2=O)c1 | 0 | 0 | -18 | 6 | 5 | . | . | . | .
Cc1ccc(C(C(=O)NCc2ccc(F)cc2)N(Cc2ccco2)C(=O)c2snc(C(N)=O)c2N)o1 (centres undefined) | 3 | 3 | 63* | -7 | 22 | 31* | 62* | 11 | 24
COc1ccc(-c2ccc(CN3C(C(C)C)C(=O)N(Cc4cn(CC5CCCCC5)nn4)CCS3(=O)=O)cc2)cc1OC (centres undefined) | . | . | -17 | . | 6 | . | . | . | .
Cc1ccc2nc(-c3cccc(Cl)c3)c(Cc3ccccc3C(F)(F)F)n2c1 | . | . | -16 | . | 4 | . | . | . | .
C[C@H](NC(=O)c1nc[nH]c1C(=O)NCC(=O)OCc1ccccc1)c1ccccc1 | 0 | 2 | 64* | -11 | 17 | 32* | 50* | 8 | 9
COc1ccnc(Oc2ccc(F)cc2)c1C(=O)N/C=N/OCc1ccc(Cl)cc1Cl | 3 | 3 | 63* | -5 | 35 | 29* | 57* | 13* | 22
CCCCCCSc1cc(-c2nc3cc(C)ccn3c2NCCCC)ccc1OC | 0 | -1 | 16 | -2 | 2 | . | . | . | .
CCc1nc2ccccc2c(C(=O)OCCN2C(=O)c3ccccc3C2=O)c1C | -1 | -2 | 66* | -5 | 4 | 26* | 44 | 6 | 5
CCc1ccc(CN2CCC(Oc3ccc(C(=O)NCc4ccccn4)cc3)CC2)o1 | 3 | 1 | -1 | 0 | 4 | . | . | . | .
